Results on 24 sequences are retold here after the EternaBench riboswitch data.

For the data set, the system named is MS2 coat protein. The experiment in a line: apparent Kd, MS2 coat protein; higher = weaker binding; RNA-MaP array; FMN 200 µM where present. A digest of the protocol:
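Designs were transcribed by stalled E. coli RNA polymerase on Illumina sequencing-chip clusters. They were titrated with SNAP-549-labelled MS2 coat protein from 0.7 or 1.5 nM, doubling to 3 µM, in 100 mM Tris-HCl pH 7.5, 80 mM KCl, 4 mM MgCl2, BSA, DTT, yeast tRNA and Tween-20, without and then with constant ligand. The apparent Kd is the median of filtered per-cluster fits after normalisation of green signal to red-channel RNA signal and control-cluster median Fmax.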

Setting [1] is: designed as: ON switch for flavin mononucleotide, no ligand.
The mark [2] stands for this setting: ligand present: flavin mononucleotide, designed as: ON switch for flavin mononucleotide.
The mark [3] stands for this setting: designed as: OFF switch for flavin mononucleotide, no ligand.
Where [4] appears, read: ligand present: flavin mononucleotide, designed as: OFF switch for flavin mononucleotide.

As for “ACCACGUUAGCGAUAUGAUCGAGAGAUCAUGUCGCUAUAUUUAGAAGGACAUGAGGAUCACCCAUGUAGGAUAUGGGUCGUGGA”, the apparent Kd – broadly, the concentration giving half-maximal binding under the conditions of the assay – runs as follows: under setting [1], 0.0363 µM; under setting [2], 0.00903 µM.

On to “CUAUUGUGAGGAUAUCAGUAGUAGAACAAUAGUACUACUACUGAGAAGGCACAUGAGGAUCACCCAUGUUCCUC”, for which the “apparent Kd” value is, setting by setting: under setting [3], 0.0611 µM; under setting [4], 0.406 µM.

Turning to “GUCUCGUGAGGAUAUCAUGAUUGACUUAAUUUAUUUUAGCGUGAGAAGGCACAUGAGGAUCACCCAUGUGAUUC”, the “apparent Kd” value was 0.0195 µM under setting [3] and 0.0213 µM under setting [4].

For “AGCUGUGGCCGAGGAUAUCUGUCCCAUAAAACCGAAAUAUAAUCGGACAUGAGGAUCACCCAUGUAGAGAAGGCGGUCUCAGCA”, the “apparent Kd” value reads like this: under setting [3], 0.0441 µM; under setting [4], 0.0707 µM.

As for “GCACGGUAAGUGAGGAUAUACCUCUGGAUACAGAGGUAGAAGGCACAUGAGGAUCACCCAUGUCCUAGCCGUGC”, the “apparent Kd” value came out at 0.0367 µM under setting [3] and 0.271 µM under setting [4].

Turning to “UGUCGGAGCAGAGGAUAUACAUGAGGAUCACCCAUGUAAUAAAUCCAAGCCUGGAAACAGGCAAUGUAGAAGGCUGCUCCGACA”, the “apparent Kd” value reads like this: under setting [3], 0.0168 µM; under setting [4], 0.0802 µM.

Turning to “CGCUGUCACGCAGGAUAUGCAUUGGAUUCCAAUGCAGAAGGGCGAUUACAUGAGGAUCACCCAUGUGCUGACAGUGAAGAAGAG”, the “apparent Kd” value was found to be 1.3 µM under setting [1] and 0.0659 µM under setting [2].

Take “UGUAAUGCUAUUGCAGAGGUUUAGAAGGAUAUACAUCGACAUGACCGUACAUGAGGAUCACCCAUGUAGAAGGUCUAACUUCGU”: the “apparent Kd” value runs as follows: under setting [3], 0.00561 µM; under setting [4], 0.00555 µM.

As to “GAUUUCGCAUGAGGAUAUGCUCGCAUUUCAAGAGCAGAAGGUAUGUCUUUAGACAUGAGGAUCACCCAUGUAGUUAAGAUUGAA”, the “apparent Kd” value under setting [1] stood at 0.0243 µM and the “apparent Kd” value under setting [2] came to 0.0147 µM.

In the case of “AUACAUGAGGAUCACCCAUGUAAUUAAUUAACUAGUAAGAUCUAGGAUAUCAGCUCGUUUAGAGCUGAGAAGGAGAUCACAUGU”, the “apparent Kd” value under setting [1] is 0.0368 µM and the “apparent Kd” value under setting [2] was determined as 0.0156 µM.

For the sequence “CAGAAGUCAGGAUAUCCAUGGCGGCACUUGCGUGGUGGCGUGGAGAAGGGACAUGAGGAUCACCCAUGUAAAGU”, the “apparent Kd” value turned out to be 0.0587 µM under setting [3] and 0.0617 µM under setting [4].

Take “CGAUAACAUAGUUAUCAGUAACGGACAUGAGGAUCACCCAUGUAGGAUAUGUUACUCAACGAGUAACAGAAGGACAUGAGUCUU”: the “apparent Kd” value is 0.0192 µM under setting [3] and 0.0912 µM under setting [4].

For the sequence “GGGAGACAUGAGGAUCACCCAUGUGAAAACGUGUGAGGAUAUCAAUGGAAACCAUACUGUUGAGAAGGCACUUGUC”, the “apparent Kd” value runs as follows: under setting [1], 0.118 µM; under setting [2], 0.0413 µM.

“CGCACUGAUAGAGGAUAUGUUUUACAUGAGGAUCACCCAUGUGUACAAGGAUUAAUAUAUAAGUAACAGAAGGCUAUUUGUGCG”: the “apparent Kd” value by setting is: under setting [3], 0.00655 µM; under setting [4], 0.00585 µM.

For the sequence “UGAUAGGACACAGGAUAUACGUGCUAGAGAUACUAGCAAAAUUUCCUCACAUGAGGAUCACCCAUGUAGAAGGGUGUCCUAUCU”, the “apparent Kd” value is 0.0103 µM under setting [3] and 0.135 µM under setting [4].

As to “CUAAAACAUGAGGAUCACCCAUGUCAACAAAGUCGAGGAUAUGGGCAAAUAAAAUAAGAACCAGAAGGCGAAUAAC”, the “apparent Kd” value runs as follows: under setting [1], 0.409 µM; under setting [2], 0.0362 µM.

For the sequence “ACUGUUAAGACAGGAUAUCGAUUAUAACCUCUAAAACAUGAGGAUCACCCAUGUAGUCCGUAUUGCGAGAAGGGUCAUUUUAGU”, the “apparent Kd” value turned out to be 0.295 µM under setting [1] and 0.233 µM under setting [2].

For “UUACUAUUGGAGAAGGCUCGAUAAUAUAUAAUGGGAGGAUAUCCAACAUGAGGAUCACCCAUGUUUCACCCAUAUGAGGAUCAC”, the “apparent Kd” value came to 0.0126 µM under setting [3] and 0.0132 µM under setting [4].

As for “GGUCCACAUGAGGAUCACCCAUGUCAGGAUAUACACGGCACAAUAAUAAGUGCCACCCGUAGAAGGGACGCUGG”, the “apparent Kd” value runs as follows: under setting [3], 0.0148 µM; under setting [4], 0.0376 µM.

With “AGGUGCACAGGAUAUACAUGAGGAUCACCCAUGUGCCAACUGUGCGCUGGUCCUUUAUGUAGAAGGGUGCGUCC”, the “apparent Kd” value under setting [3] turned out to be 0.0221 µM and the “apparent Kd” value under setting [4] stood at 0.0158 µM.

For the sequence “AAAACUGGAGGAUAUACAUGAGGAUCACCCAUGUGUGGAUGAGCUGUGUCGGCGUCACGUAGAAGGCCACAAAA”, the “apparent Kd” value was determined as 0.0405 µM under setting [3] and 0.0475 µM under setting [4].

On to “UUUUUUGUUGUGAGGAUAUCGUAUUUUUUUUGUUACGAGAAGGCACAUGAGGAUCACCCAUGUUUUUUGAUGUU”, for which the “apparent Kd” value under setting [3] was 0.0248 µM and the “apparent Kd” value under setting [4] amounted to 0.0567 µM.

On to “GUGUAGACAGGAUAUGCUUUGAGCAUAUGAGAGUAUGCUCUACAUGAGGAUCACCCAUGUAGAAGGGUCUACAC”, for which the “apparent Kd” value under setting [3] is 0.0119 µM and the “apparent Kd” value under setting [4] came to 0.0125 µM.

Consider “GAUAGGACAGAGAAGGACGUAGCUAGAGAUACUAGCAUAAAGUCUUCAACAUGAGGAUCACCCAUGUAGGAUAUCUGUCCUAUC”, for which the “apparent Kd” value under setting [3] is 0.00643 µM and the “apparent Kd” value under setting [4] is 0.00664 µM.
